Results as given in ChEMBL document CHEMBL1125486, “Inhibitors of blood platelet cAMP phosphodiesterase. 3. 1,3-Dihydro-2H-imidazo[4,5-b]quinolin-2-one derivatives with enhanced aqueous solubility” (J Med Chem, 1992).
≈ marks a conversion by molar mass, not a printed value.

Key:
[1] = Aqueous solubility; type: physicochemical; details: water; read-out: S
In short: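 Water (0.5 mL) added to 10 mg compound at room temperature, diluted up to […] unless dissolution occurred.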

Homo sapiens = species: Homo sapiens; test: Inhibition of ADP-induced aggregation of human platelets; type: functional
Phosphodiesterase 3 [2] = target: T1, Phosphodiesterase 3 (Homo sapiens, UniProt Q14432+Q13370); test: Inhibition of human platelet c-AMP phosphodiesterase PDE 3
Oryctolagus cuniculus [3] = test: Inhibition of laser induced thrombus formation in microvasculature of rabbit ear chamber at a peroral dose of 3 mg/kg; type: functional; details: route oral
In short: (§1)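 Conscious rabbits, laser-induced microvessel thrombosis, oral dosing; 10 trials 2 h post-dose compared with 10 predose trials in same rabbit; mean thrombus area, % inhibition; at least three rabbits per compound.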

Oryctolagus cuniculus [4] = test: Inhibition of laser induced thrombus formation in microvasculature of rabbit ear chamber at a peroral dose of 1 mg/kg; type: functional; details: route oral; in short: as §1
Phosphodiesterase 3 [5] = target: T1, Phosphodiesterase 3; test: Inhibition of human platelet cAMP phosphodiesterase PDE 3
In short: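 Human platelet cAMP PDE enzyme preparation; IC50 read from plots of cAMP hydrolysis against compound concentration; mean of duplicate determinations; BMY 20844 positive control.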

## CN(C(=O)C1CCN(c2ccc3[nH]c4nc(O)nc-4cc3c2)CC1)C1CCCCC1
[1]
  solubility: < 10000 µg/mL
Homo sapiens
  EC50: > 37000 nM

## CCOC(=O)CN1CCN(C(=O)CCCOc2ccc3[nH]c4nc(O)nc-4cc3c2)CC1
[1]
  solubility: > 10000 µg/mL
Homo sapiens
  EC50: 2440 nM
Phosphodiesterase 3 [2]
  IC50: 2 nM

## O=C(CCCOc1ccc2[nH]c3nc(O)nc-3cc2c1)N1CCN(c2ccccn2)CC1
[1]
  solubility: > 10000 µg/mL
Homo sapiens
  EC50: 670 nM
Phosphodiesterase 3 [2]
  IC50: 5 nM

## CC(C)CN1CCN(C(=O)CCCOc2ccc3[nH]c4nc(O)nc-4cc3c2)CC1
[1]
  solubility: > 10000 µg/mL
Homo sapiens
  EC50: 2430 nM
Phosphodiesterase 3 [2]
  IC50: 1 nM

## Oc1nc2cc3cc(N4CCCCC4)ccc3[nH]c-2n1
[1]
  solubility: > 10000 µg/mL
Homo sapiens
  EC50: 900 nM
Oryctolagus cuniculus [3]
  inhibition in vivo at 3 mg/kg: 59%
Oryctolagus cuniculus [4]
  inhibition in vivo at 1 mg/kg: 32%

## COCCN1CCN(C(=O)CCCOc2ccc3[nH]c4nc(O)nc-4cc3c2)CC1
[1]
  solubility: > 10000 µg/mL
Homo sapiens
  EC50: 20800 nM
Phosphodiesterase 3 [2]
  IC50: 7 nM

## O=C(CCCOc1ccc2[nH]c3nc(O)nc-3cc2c1)N1CCN(C(c2ccccc2)c2ccccc2)CC1
[1]
  solubility: < 10000 µg/mL
Homo sapiens
  EC50: 62 nM
Phosphodiesterase 3 [2]
  IC50: 3 nM

## CN(CCc1ccccn1)C(=O)CCCOc1ccc2[nH]c3nc(O)nc-3cc2c1
[1]
  solubility: > 10000 µg/mL
Homo sapiens
  EC50: 12400 nM
Phosphodiesterase 3 [2]
  IC50: 4.5 nM

## O=C(CCCOc1ccc2[nH]c3nc(O)nc-3cc2c1)N1CCN(Cc2ccc(F)cc2)CC1
[1]
  solubility: > 10000 µg/mL
Homo sapiens
  EC50: 530 nM
Phosphodiesterase 3 [2]
  IC50: 2 nM

## O=C(CCCOc1ccc2[nH]c3nc(O)nc-3cc2c1)N1CCN(C(c2ccc(F)cc2)c2ccc(F)cc2)CC1
[1]
  solubility: < 10000 µg/mL
Homo sapiens
  EC50: 130 nM
Phosphodiesterase 3 [2]
  IC50: 0.3 nM

## O=C(c1ccccc1)N1CCN(c2ccc3[nH]c4nc(O)nc-4cc3c2)CC1
[1]
  solubility: < 10000 µg/mL
Homo sapiens
  EC50: 6820 nM
Phosphodiesterase 3 [2]
  IC50: 600 nM

## O=C(CCCOc1ccc2[nH]c3nc(O)nc-3cc2c1)N1CCN(Cc2cccs2)CC1
[1]
  solubility: > 10000 µg/mL
Homo sapiens
  EC50: 380 nM
Phosphodiesterase 3 [2]
  IC50: 0.7 nM

## O=C(CCCOc1ccc2[nH]c3nc(O)nc-3cc2c1)N1CCN(CC2CCCCCC2)CC1
[1]
  solubility: < 10000 µg/mL
Homo sapiens
  EC50: 290 nM
Phosphodiesterase 3 [2]
  IC50: 0.2 nM

## CN1CCN(C(=O)CCCOc2ccc3[nH]c4nc(O)nc-4cc3c2)CC1
[1]
  solubility: > 20000 µg/mL
Homo sapiens
  EC50: 8900 nM
Phosphodiesterase 3 [2]
  IC50: 7 nM

## O=C(CCCOc1ccc2[nH]c3nc(O)nc-3cc2c1)N1CCN(Cc2ccc3c(c2)OCO3)CC1
[1]
  solubility: 10000 µg/mL (≈ 20.4 mM)
Homo sapiens
  EC50: 330 nM
Phosphodiesterase 3 [2]
  IC50: 0.9 nM

## O=C(CCCOc1ccc2[nH]c3nc(O)nc-3cc2c1)N1CCN(c2cccc(C(F)(F)F)c2)CC1
[1]
  solubility: < 10000 µg/mL
Homo sapiens
  EC50: 720 nM
Phosphodiesterase 3 [2]
  IC50: 0.6 nM

## O=C(CCCOc1ccc2[nH]c3nc(O)nc-3cc2c1)N1CCN(C2CCCCCC2)CC1
[1]
  solubility: > 10000 µg/mL
Homo sapiens
  EC50: 750 nM
Phosphodiesterase 3 [2]
  IC50: 0.9 nM

## O=C(CCCOc1ccc2[nH]c3nc(O)nc-3cc2c1)N1CCN(Cc2ccc(C(F)(F)F)cc2)CC1
[1]
  solubility: < 10000 µg/mL
Homo sapiens
  EC50: 2110 nM
Phosphodiesterase 3 [2]
  IC50: 0.4 nM

## O=C(CCCOc1ccc2[nH]c3nc(O)nc-3cc2c1)N1CCN(CCc2ccccc2C(F)(F)F)CC1
[1]
  solubility: < 10000 µg/mL
Homo sapiens
  EC50: 110 nM
Phosphodiesterase 3 [2]
  IC50: 0.3 nM

## O=C(CCCCCOc1ccc2[nH]c3nc(O)nc-3cc2c1)N1CCN(CC2CCCCC2)CC1
[1]
  solubility: > 10000 µg/mL
Homo sapiens
  EC50: 710 nM
Phosphodiesterase 3 [2]
  IC50: 0.6 nM

## CCN(CC)c1ccc2[nH]c3nc(O)nc-3cc2c1
[1]
  solubility: > 10000 µg/mL
Homo sapiens
  EC50: 1420 nM
Phosphodiesterase 3 [5]
  IC50: 70 nM

## O=C(CCCOc1ccc2[nH]c3nc(O)nc-3cc2c1)N1CCNCC1
[1]
  solubility: > 10000 µg/mL
Homo sapiens
  EC50: 53700 nM
Phosphodiesterase 3 [2]
  IC50: 40 nM

## O=C(CCCOc1ccc2[nH]c3nc(O)nc-3cc2c1)N1CCN(CC2CCCC2)CC1
[1]
  solubility: > 10000 µg/mL
Homo sapiens
  EC50: 1300 nM
Phosphodiesterase 3 [2]
  IC50: 0.5 nM

## O=C(CCCOc1ccc2[nH]c3nc(O)nc-3cc2c1)N1CCC(N2CCCCC2)CC1
[1]
  solubility: > 10000 µg/mL
Homo sapiens
  EC50: 11400 nM
Phosphodiesterase 3 [2]
  IC50: 5 nM

## Cn1c(O)nc2nc3ccc(OCCCC(=O)N4CCN(Cc5ccccc5)CC4)cc3cc21
[1]
  solubility: > 10000 µg/mL
Homo sapiens
  EC50: > 59100 nM
Phosphodiesterase 3 [2]
  IC50: 30 nM

## O=C(CCCOc1ccc2[nH]c3nc(O)nc-3cc2c1)N1CCN(c2ccccc2)CC1
[1]
  solubility: < 10000 µg/mL
Homo sapiens
  EC50: 50 nM
Phosphodiesterase 3 [2]
  IC50: 2 nM

## O=C(CCCOc1ccc2[nH]c3nc(O)nc-3cc2c1)NC1CN2CCC1CC2 (centres undefined)
[1]
  solubility: > 10000 µg/mL
Homo sapiens
  EC50: 12400 nM
Phosphodiesterase 3 [2]
  IC50: 40 nM

## O=C(CCCOc1ccc2[nH]c3nc(O)nc-3cc2c1)N1CCN(CCc2ccccc2)CC1
[1]
  solubility: < 10000 µg/mL
Homo sapiens
  EC50: 190 nM
Phosphodiesterase 3 [2]
  IC50: 2 nM
